Among the data in the array DNA melting data of Ke et al. (doi:10.1101/2024.01.08.574731) are folding enthalpy and Tm values, retold here.

Data set [1] in a line: folding enthalpy; higher = less favourable; fluorescence melt of hairpins on a sequencing array, two-state fit. The conditions noted are these: sodium 0.088 M. An outline of the steps: (§1)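 Hairpins were imaged by Cy3 fluorescence on a sequenced MiSeq flow cell with annealed Cy3 and quencher oligos, in 50 mM Na-HEPES pH 8.0, 25 mM NaCl, in 2.5 °C steps up to 60 °C. Bootstrapped two-state fits of normalised signals gave melting temperature and folding enthalpy. Four replicates were combined by inverse variance, and fitted temperatures were raised by 9.35 °C to match UV melts.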

The nature of data set [2]: melting temperature; fluorescence melt of hairpins on a sequencing array, two-state fit, raised by 9.35 °C to match UV melts. To be noted: sodium 0.088 M. An outline of the steps: as §1

GCGGTCACCGC ((((...)))): the folding enthalpy in data set [1] was -23.8 kcal/mol. The Tm in data set [2] came to 63 °C.
For the sequence GCGGTCGAAAGACCACGC ((((((....)))..))), in data set [1], the folding enthalpy is -17 kcal/mol. For the same sequence, the Tm in data set [2] was 57 °C.
For GCGGTCGAAAGACCTCGC ((((((....)))..))) the same measures were -14.8 kcal/mol and 50.2 °C.
For GCGGTCGGAAACGACTGC ((.((((....)))).)) the same measures were -41.5 kcal/mol and 64.2 °C.
For GCGGTCGGAAACGGTCGC (((..((....))..))) the same measures were -25.1 kcal/mol and 52.2 °C.
Consider GCGGTGATCCGC ((((....)))), for which, in data set [1], the folding enthalpy is -28.1 kcal/mol. Further, the Tm in data set [2] was 54.8 °C.
For GCGGTGCGAAAGCATGGC ((..(((....)))..)) the same measures were -21.8 kcal/mol and 56.1 °C.
In the case of GCGGTGCGAAAGCATTGC ((..(((....)))..)), the folding enthalpy in data set [1] is -22.4 kcal/mol. Further, in data set [2], the Tm came to 59.2 °C.
As to GCGGTGGGAAACTACCGC (((((.(....).))))), in data set [1], the folding enthalpy is -37.5 kcal/mol. In addition, in data set [2], the Tm is 60.5 °C.
Turning to GCGGTTAACCGC ((((....)))), the folding enthalpy in data set [1] was -28.7 kcal/mol. The Tm in data set [2] was 66.7 °C.
For GCGGTTACCCGC ((((....)))) the same measures were -28.4 kcal/mol and 56.7 °C.
On the same counts, the results for GCGGTTGGAAACAATCGC (((.(((....))).))) are -40.8 kcal/mol and 56.1 °C.
For GCGGTTGGCCGC ((((....)))) the same measures were -25.3 kcal/mol and 64.8 °C.
With GCGGTTTCCCGC ((((....)))), the folding enthalpy in data set [1] is -25 kcal/mol. In addition, the Tm in data set [2] was determined as 56.2 °C.
For GCGTAAAGACGC ((((....)))) the same measures were -17.8 kcal/mol and 46.9 °C.
As for GCGTAACACGC ((((...)))), the folding enthalpy in data set [1] is -20.9 kcal/mol. In data set [2], the Tm came to 55.7 °C.
For GCGTAACCACGC ((((....)))), the folding enthalpy in data set [1] is -23.3 kcal/mol. Also, the Tm in data set [2] was found to be 54.8 °C.
On the same counts, the results for GCGTAACTACGC ((((....)))) are -25.4 kcal/mol and 57.1 °C.
As to GCGTAAGACGC ((((...)))), the folding enthalpy in data set [1] was -21.3 kcal/mol. For the same sequence, the Tm in data set [2] was found to be 53 °C.
For the sequence GCGTAAGGAAACTTATGC ((.((((....)))).)), the folding enthalpy in data set [1] is -31.2 kcal/mol. For the same sequence, the Tm in data set [2] stood at 45.6 °C.
Regarding GCGTAAGGAAACTTGTGC ((..(((....)))..)), the folding enthalpy in data set [1] was -10.8 kcal/mol. In addition, in data set [2], the Tm was found to be 29.7 °C.
Consider GCGTAATAACGC ((((....)))), for which the folding enthalpy in data set [1] is -21.1 kcal/mol. Moreover, the Tm in data set [2] was determined as 51.6 °C.
For GCGTAATACGC ((((...)))) the same measures were -18.7 kcal/mol and 51.9 °C.
For GCGTAATGACGC ((((....)))) the same measures were -23.2 kcal/mol and 51.5 °C.
On the same counts, the results for GCGTACCGAAAGGTTCGC (((.(((....))).))) are -50.5 kcal/mol and 63 °C.
On to GCGTACCTACGC ((((....)))), for which, in data set [1], the folding enthalpy was -29.7 kcal/mol. For the same sequence, the Tm in data set [2] was 52.8 °C.
Regarding GCGTACGAAAGTAACGC ((((((....))).))), in data set [1], the folding enthalpy is -40.2 kcal/mol. The Tm in data set [2] stood at 59.4 °C.
As to GCGTACGAAAGTACACGC ((((((....)))..))), the folding enthalpy in data set [1] is -19.1 kcal/mol. In data set [2], the Tm came to 52.6 °C.
Regarding GCGTACGAAAGTATCGC ((((((....))).))), the folding enthalpy in data set [1] is -39.6 kcal/mol. For the same sequence, in data set [2], the Tm is 53.4 °C.
For GCGTACGGAAACGCACAC (.((.((....)).)).) the same measures were -12.6 kcal/mol and 38.1 °C.
For GCGTACTTACGC ((((....)))) the same measures were -26.1 kcal/mol and 54.7 °C.
In the case of GCGTAGCCACGC ((((....)))), the folding enthalpy in data set [1] was -9.67 kcal/mol. In data set [2], the Tm is 58.3 °C.
On the same counts, the results for GCGTAGCGAAAGCTGTGC ((..(((....)))..)) are -10 kcal/mol and 46.1 °C.
On the same counts, the results for GCGTAGGAAACTACGC ((((((....)))))) are -31.2 kcal/mol and 67.1 °C.
On the same counts, the results for GCGTAGGACGC ((((...)))) are -17.2 kcal/mol and 55.2 °C.
GCGTAGGGAAACCCACAC (.((.((....)).)).): the folding enthalpy in data set [1] is -10.6 kcal/mol. In addition, the Tm in data set [2] came to 21.3 °C.
For GCGTAGGGAAACTTACGC (((((.(....).))))) the same measures were -39.4 kcal/mol and 50.4 °C.
Take GCGTAGGGACGC ((((....)))): in data set [1], the folding enthalpy is -13 kcal/mol. The Tm in data set [2] came out at 52 °C.
With GCGTAGTAACGC ((((....)))), in data set [1], the folding enthalpy is -22 kcal/mol. Besides, the Tm in data set [2] is 53 °C.
